pIC50: −log10 of the molar value. Activity calls are given as the source filed them. No cut-off for these calls is given here.
Tests used:
CCRF-CEM [1] = experiment: Inhibition of cell proliferation of human CCRF-CEM cells at 1 uM after 96 to 120 hrs by CellTiter assay; format: functional
HT-29 [2] = experiment: Inhibition of cell proliferation of human HT-29 cells at 1 uM after 96 to 120 hrs by CellTiter assay; format: functional
MDA-MB-468 [3] = experiment: Inhibition of cell proliferation of human MDA-MB-468 cells at 1 uM after 96 to 120 hrs by CellTiter assay; format: functional
MDA-MB-361 [4] = experiment: Inhibition of cell proliferation of human MDA-MB-361 cells at 1 uM after 96 to 120 hrs by CellTiter assay; format: functional
SK-OV-3 [5] = experiment: Inhibition of cell proliferation of human SKOV3 cells at 1 uM after 96 to 120 hrs by CellTiter assay; format: functional
CCRF-CEM [6] = experiment: Inhibition of cell proliferation of human CCRF-CEM cells at 1 uM by CellTiter assay; format: functional, cell-based; conditions: TDE = time-dependent effect
HT-29 [7] = experiment: Inhibition of cell proliferation of human HT-29 cells at 1 uM by CellTiter assay; format: functional, cell-based; conditions: TDE = time-dependent effect
MDA-MB-468 [8] = experiment: Inhibition of cell proliferation of human MDA-MB-468 cells at 1 uM by CellTiter assay; format: functional, cell-based; conditions: TDE = time-dependent effect
MDA-MB-361 [9] = experiment: Inhibition of cell proliferation of human MDA-MB-361 cells at 1 uM by CellTiter assay; format: functional, cell-based; conditions: TDE = time-dependent effect
SK-OV-3 [10] = experiment: Inhibition of cell proliferation of human SKOV3 cells at 1 uM by CellTiter assay; format: functional, cell-based; conditions: TDE = time-dependent effect
CCRF-CEM [11] = experiment: Growth inhibition of human CCRF-CEM cells at 1 uM after 96 hrs by CellTiter assay; format: functional, cell-based
HT-29 [12] = experiment: Growth inhibition of human HT-29 cells at 1 uM after 96 hrs by CellTiter assay; format: functional, cell-based
MDA-MB-468 [13] = experiment: Growth inhibition of human MDA-MB-468 cells at 1 uM after 96 hrs by CellTiter assay; format: functional, cell-based
MDA-MB-361 [14] = experiment: Growth inhibition of human MDA-MB-361 cells at 1 uM after 96 hrs by CellTiter assay; format: functional, cell-based
SK-OV-3 [15] = experiment: Growth inhibition of human SKOV3 cells at 1 uM after 96 hrs by CellTiter assay; format: functional, cell-based
CCRF-CEM [16] = experiment: Inhibition of cell proliferation of human CCRF-CEM cells after 96 hrs by CellTiter assay; format: functional, cell-based
MDA-MB-468 [17] = experiment: Inhibition of cell proliferation of human MDA-MB-468 cells at 1 uM after 120 hrs by CellTiter assay; format: functional; conditions: MDA-MB-468, 120 h
[18] = Drug uptake in doxorubicin-resistant human SKOV3 cell nucleus at 5 uM after 1 hr by confocal microscopic analysis; format: ADME, cell-based; conditions: sk-ov-3, 1 h
How it was run: (§1)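 Coverslip-grown SK-OV-3 cells (seeded overnight, EMEM) treated with 5 μM compound in opti-MEM for 1 h at 37 °C, PBS-washed three times, mounted and imaged by laser scanning confocal microscopy using rhodamine and phase contrast channels for Dox fluorescence.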

[19] = Cellular uptake in doxorubicin-resistant human SKOV3 cells at 5 uM incubated for 1 hr followed by incubation with fresh media for 24 hrs measured by confocal microscopic analysis; format: ADME, cell-based, Cytoplasm; conditions: sk-ov-3, 1 h
How it was run: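 SK-OV-3 cells seeded overnight on coverslips in EMEM, exposed to 5 μM compound in opti-MEM for 1 h at 37 °C, washed, then kept in fresh serum-containing medium 24 h; PBS-washed and imaged by laser scanning confocal microscopy, rhodamine and phase contrast channels.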

SK-OV-3 [20] = experiment: Cytotoxicity against human SKOV3 cells at 10 uM incubated for 2 hrs followed by incubation in compound-free medium for 72 hrs by MTT assay; format: functional
How it was run: (§2)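 SK-OV-3 cells plated overnight at 5000 cells/well; exposed to compound (up to 10 μM), then medium replaced with drug-free medium for 72 h; MTT added 2 h, formazan read at 490 nm; % cytotoxicity = (OD untreated − OD treated)/OD untreated × 100.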

SK-OV-3 [21] = experiment: Cytotoxicity against human SKOV3 cells after 48 hrs; format: functional, cell-based; conditions: SK-OV-3, 48 h
[22] = target: DNA topoisomerase 2-alpha (Homo sapiens) (UniProt P11388); conditions: 5 uM
Chain of DNA topoisomerase 2-alpha (Homo sapiens) (P11388 whole entry): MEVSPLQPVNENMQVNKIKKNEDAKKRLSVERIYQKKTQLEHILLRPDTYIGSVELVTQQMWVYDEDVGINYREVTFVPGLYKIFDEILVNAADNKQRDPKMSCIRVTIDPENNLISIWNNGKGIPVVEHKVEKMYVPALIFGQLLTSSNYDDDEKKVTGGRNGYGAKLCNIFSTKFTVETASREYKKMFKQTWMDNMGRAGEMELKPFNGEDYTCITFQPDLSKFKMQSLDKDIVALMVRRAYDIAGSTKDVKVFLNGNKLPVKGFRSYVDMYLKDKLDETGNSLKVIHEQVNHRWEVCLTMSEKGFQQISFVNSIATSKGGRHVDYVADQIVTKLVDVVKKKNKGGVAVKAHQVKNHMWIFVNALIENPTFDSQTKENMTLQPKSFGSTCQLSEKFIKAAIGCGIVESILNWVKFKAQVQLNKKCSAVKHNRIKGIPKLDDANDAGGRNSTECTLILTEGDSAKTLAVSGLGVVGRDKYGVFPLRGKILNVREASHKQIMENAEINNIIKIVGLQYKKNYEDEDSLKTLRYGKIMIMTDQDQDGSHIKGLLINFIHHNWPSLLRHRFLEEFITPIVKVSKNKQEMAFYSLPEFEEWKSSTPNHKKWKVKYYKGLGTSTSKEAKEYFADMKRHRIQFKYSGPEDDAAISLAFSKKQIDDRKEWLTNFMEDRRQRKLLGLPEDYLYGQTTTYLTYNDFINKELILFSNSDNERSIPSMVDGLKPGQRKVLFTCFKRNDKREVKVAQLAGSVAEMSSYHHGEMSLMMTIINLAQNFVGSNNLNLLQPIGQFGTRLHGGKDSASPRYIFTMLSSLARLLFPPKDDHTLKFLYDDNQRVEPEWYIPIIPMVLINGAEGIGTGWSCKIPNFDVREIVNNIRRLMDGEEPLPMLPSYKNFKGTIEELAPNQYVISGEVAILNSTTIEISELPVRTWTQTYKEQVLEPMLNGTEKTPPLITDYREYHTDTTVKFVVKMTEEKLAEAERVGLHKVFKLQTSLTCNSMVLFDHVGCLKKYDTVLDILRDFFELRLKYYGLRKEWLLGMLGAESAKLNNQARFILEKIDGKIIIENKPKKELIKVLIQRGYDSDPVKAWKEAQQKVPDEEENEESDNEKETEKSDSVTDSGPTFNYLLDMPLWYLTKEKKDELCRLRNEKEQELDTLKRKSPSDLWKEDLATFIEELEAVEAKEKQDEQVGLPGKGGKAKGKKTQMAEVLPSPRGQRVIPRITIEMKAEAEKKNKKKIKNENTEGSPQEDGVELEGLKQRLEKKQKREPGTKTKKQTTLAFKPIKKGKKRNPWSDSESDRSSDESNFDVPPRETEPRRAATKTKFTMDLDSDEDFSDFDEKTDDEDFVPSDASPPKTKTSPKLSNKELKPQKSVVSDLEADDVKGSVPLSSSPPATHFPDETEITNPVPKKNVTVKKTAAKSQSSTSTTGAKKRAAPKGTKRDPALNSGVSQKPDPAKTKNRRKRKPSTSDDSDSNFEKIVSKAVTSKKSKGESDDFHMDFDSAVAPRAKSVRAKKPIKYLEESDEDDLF

SK-OV-3 [23] = experiment: Cellular uptake in doxorubicin-resistant human SKOV3 cells at 5 uM after 30 mins by FACS analysis relative to doxorubicin; format: ADME, cell-based; conditions: sk-ov-3, 0.5 h
How it was run: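 SK-OV-3 cells plated overnight in EMEM (2 × 10^5 cells/well); compound 5 μM added in opti-MEM, 30 min at 37 °C; cells trypsinized, PBS-washed, analysed by flow cytometry on FL2 channel; mean fluorescence of 10000 cells; triplicate.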

[24] = Drug uptake in doxorubicin-resistant human SKOV3 cell cytoplasm at 5 uM after 1 hr by confocal microscopic analysis; format: ADME, cell-based; conditions: sk-ov-3, 1 h; how it was run: as §1
SK-OV-3 [25] = experiment: Cytotoxicity against human SKOV3 cells at 10 uM incubated for 1 hr followed by incubation in compound-free medium for 72 hrs by MTT assay; format: functional; how it was run: as §2
SK-OV-3 [26] = experiment: Cytotoxicity against human SKOV3 cells at 5 to 10 uM by MTT assay relative to doxorubicin; format: functional; how it was run: as §2
[27] = target: DNA topoisomerase 2-alpha (Homo sapiens) (UniProt P11388); experiment: Inhibition of topoisomerase 2-mediated KDNA decatenation at 15 to 20 uM after 30 mins by gel electrophoretic analysis
How it was run: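 Eukaryotic Topo II decatenation of kDNA (0.1 μg) in Tris-HCl 50 mM pH 8.0, NaCl 150 mM, MgCl2 10 mM, DTT 0.5 mM, ATP 2 mM with compound at 1–25 μM final, 30 min at 37 °C; stopped with sarkosyl buffer; products resolved on 1% agarose with ethidium bromide.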

[28] = Chemical stability of the compound in pH 8, reaction buffer containing Tris-HCl, NaCl, MgCl2, dithiothreitol and ATP; format: physicochemical
How it was run: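 Compound held in Topo II reaction buffer (Tris-HCl 50 mM pH 8.0, NaCl 150 mM, MgCl2 10 mM, DTT 0.5 mM, ATP 2 mM) without enzyme; hydrolysis followed by HPLC.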

[29] = Half life in fetal bovine serum at 1 mM by HPLC analysis; format: ADME, cell-free, Bos taurus; conditions: cattle
How it was run: (§3)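 Compound (50 μL of 1 mM DMSO stock) incubated in 1 mL of 100% FBS or PBS pH 7.0 at 37 °C with shaking; aliquots taken from 10 min to 96 h, diluted with water, analysed by HPLC at 490 nm; peak areas give % remaining and % released Dox.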

[30] = Half life in PBS at 1 mM by HPLC analysis; format: physicochemical; how it was run: as §3
CCRF-CEM [31] = experiment: Drug metabolism in human CCRF-CEM cells assessed as doxorubicin formation at 1 uM by HPLC analysis; format: ADME, cell-based; conditions: TDE = time-dependent effect
How it was run: (§4)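 CCRF-CEM cells grown in serum-free RPMI, exposed to 1 μM compound 4 h at 37 °C, then moved to drug-free serum-free RPMI for set times; pellets washed with ice-cold PBS, extracted with methanol/chloroform/isopropanol (4:3:1), filtered; parent and released Dox quantified by HPLC at 490 nm.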

[32] = Drug metabolism in human CCRF-CEM cells assessed as compound hydrolysis at 1 uM after 12 hrs by HPLC analysis; format: ADME, cell-based; conditions: read-out: Drug metabolism; how it was run: as §4
[33] = Drug metabolism in human CCRF-CEM cells assessed as compound hydrolysis at 1 uM after 48 hrs by HPLC analysis; format: ADME, cell-based; conditions: read-out: Drug metabolism; how it was run: as §4
SK-OV-3 [34] = experiment: Cytotoxicity against human SKOV3 cells at > = 100 nM after 72 hrs by MTT assay; format: functional, cell-based; how it was run: as §2
Serum = experiment: Binding affinity to serum proteins in fetal bovine serum at 1 mM; format: ADME, cell-free, Bos taurus; conditions: cattle, 1000 µM
[35] = Drug metabolism in fetal bovine serum assessed as compound hydrolysis at 1 uM after 12 hrs by HPLC analysis
[36] = Drug metabolism in fetal bovine serum assessed as compound hydrolysis at 1 uM after 48 hrs by HPLC analysis

pIC50 (CCRF-CEM [16]) | Drug uptake [19] | Structure (SMILES) | inhibition at 1 µM (CCRF-CEM [1]) [%] | inhibition at 1 µM (HT-29 [2]) [%] | inhibition at 1 µM (MDA-MB-468 [3]) [%] | inhibition at 1 µM (MDA-MB-361 [4]) [%] | inhibition at 1 µM (SK-OV-3 [5]) [%] | inhibition (CCRF-CEM [6]) | inhibition (HT-29 [7]) | inhibition (MDA-MB-468 [8]) | inhibition (MDA-MB-361 [9]) | inhibition (SK-OV-3 [10]) | growth inhibition (GI) (CCRF-CEM [11]) | growth inhibition (GI) (HT-29 [12]) | growth inhibition (GI) (MDA-MB-468 [13]) | growth inhibition (GI) (MDA-MB-361 [14]) | growth inhibition (GI) (SK-OV-3 [15]) | inhibition at 1 µM (MDA-MB-468 [17]) [%] | other results
7.12 |  | COc1cccc2c1C(=O)c1c(O)c3c(c(O)c1C2=O)C[C@@](O)(C(=O)COC(=O)CCC(=O)O)C[C@@H]3O[C@H]1C[C@H](N)[C@H](O)[C@H](C)O1 | 69 | 60 | 49 | 66 | 54 | tde | tde | tde | tde | tde | Active | Active | Active | Active | Active |  | 
7.35 | Not Active | COc1cccc2c1C(=O)c1c(O)c3c(c(O)c1C2=O)C[C@@](O)(C(=O)CO)C[C@@H]3O[C@H]1C[C@H](N)[C@H](O)[C@H](C)O1 [DOXORUBICIN] |  |  |  |  |  |  |  |  |  |  |  |  |  |  |  | 69.1 | Drug uptake [18]: Active; Activity (SK-OV-3 [20]): 51.5%; pIC50 (SK-OV-3 [21]): 5.30; inhibition [22]: Active
7.12 |  | CCCCCCCCCCNC(=O)CCC(=O)OCC(=O)[C@]1(O)Cc2c(O)c3c(c(O)c2[C@@H](O[C@H]2C[C@H](N)[C@H](O)[C@H](C)O2)C1)C(=O)c1c(OC)cccc1C3=O | 69 | 60 | 49 | 66 | 54 | tde | tde | tde | tde | tde | Active | Active | Active | Active | Active |  | 
7.11 | Active | CCCCCCCCCCCCCCNC(=O)CCC(=O)OCC(=O)[C@]1(O)Cc2c(O)c3c(c(O)c2[C@@H](O[C@H]2C[C@H](N)[C@H](O)[C@H](C)O2)C1)C(=O)c1c(OC)cccc1C3=O | 69 | 60 | 49 | 66 | 54 | tde | tde | tde | tde | tde | Active | Active | Active | Active | Active | 70.2 | fold change (FC) (SK-OV-3 [23]): 3; Drug uptake [24]: Active; Activity (SK-OV-3 [25]): 67.1%; fold change (FC) (SK-OV-3 [26]): 1.4; inhibition [27]: Active; Stability [28]: Stable; half-life at 1000 µM [29]: 8.3 h; half-life at 1000 µM [30]: 19.3 h; Drug metabolism (CCRF-CEM [31]): tde; metabolised at 12 h, 1 µM [32]: > 75%; metabolised at 48 h, 1 µM [33]: 98%; Activity (SK-OV-3 [34]): Active; PB (Serum): Not Active; metabolised at 12 h, 1 µM [35]: 20%; metabolised at 48 h, 1 µM [36]: 30%

From ChEMBL document CHEMBL2021810, “Synthesis, anticancer activities, and cellular uptake studies of lipophilic derivatives of doxorubicin succinate” (J Med Chem, 2012)
